Measurements reported in ChEMBL document CHEMBL1158347, “Substituted quinazolines, part 3. Synthesis, in vitro antitumor activity and molecular modeling study of certain 2-thieno-4(3H)-quinazolinone analogs” (2009).

Key:
Assay type in all cases: functional
[1] = system: CCRF-CEM; assay: Growth inhibition of human CCRF-CEM cells after 48 hrs
Summary of the method: (§1)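 NCI in vitro disease-oriented human tumor cell line screen. Compounds passing a one-dose primary assay (MCF-7, NCI-H460, SF-268; pass = growth of any line reduced to 32% or less) were tested on the 60-line panel over a 5-log dose range. Compounds were dissolved in DMSO, with under 1% DMSO in final dilutions, and tested in duplicate at 6×10^4 cells/ml. Cells were incubated at 37 °C in 5% CO2 for 48 h, then diluted 10-fold in saline and counted with a Coulter counter, with counts corrected for dilution. Controls held PBS/DMSO at identical dilutions. GI50 was reported per line and as subpanel/full-panel mean-graph midpoint.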

[2] = system: HL-60(TB); assay: Growth inhibition of human HL-60(TB) cells after 48 hrs; conditions: HL-60, 48 h
Summary of the method: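 NCI 60-cell-line screen over a 5-log dose range. Compounds were dissolved in DMSO, final DMSO under 1%. Duplicate wells were seeded at 6×10^4 cells/ml, with PBS/DMSO vehicle controls at identical dilutions. Cells were incubated 48 h at 37 °C in humidified 5% CO2, diluted 10-fold in saline, and counted by Coulter counter with dilution correction. GI50 read-out.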

[3] = system: K562; assay: Growth inhibition of human K562 cells after 48 hrs; conditions: K562, 48 h; summary of the method: as §1
[4] = system: RPMI-8226; assay: Growth inhibition of human RPMI8226 cells after 48 hrs; conditions: RPMI-8226, 48 h; summary of the method: as §1
[5] = system: SF-539; assay: Growth inhibition of human SF539 cells after 48 hrs; conditions: SF-539, 48 h; summary of the method: as §1
[6] = system: SK-MEL-2; assay: Growth inhibition of human SK-MEL-2 cells after 48 hrs; conditions: SK-MEL-2, 48 h; summary of the method: as §1
[7] = system: UACC-257; assay: Growth inhibition of human UACC257 cells after 48 hrs; conditions: UACC-257, 48 h; summary of the method: as §1
[8] = system: MCF7; assay: Growth inhibition of human MCF7 cells after 48 hrs; conditions: MCF7, 48 h; summary of the method: as §1
[9] = system: T47D; assay: Growth inhibition of human T47D cells after 48 hrs; summary of the method: as §1
[10] = Growth inhibition of human leukemia cells after 48 hrs; conditions: Leukemia cell; summary of the method: as §1
[11] = system: NSCLC; assay: Growth inhibition of human NSCLC cells after 48 hrs; summary of the method: as §1
[12] = Growth inhibition of human Colon cancer cells after 48 hrs; conditions: Cancer cell lines; summary of the method: as §1
[13] = Growth inhibition of human CNS cancer cells after 48 hrs; conditions: Cancer cell lines; summary of the method: as §1
[14] = Growth inhibition of human melanoma cells after 48 hrs; conditions: Melanoma cell; summary of the method: as §1
[15] = Growth inhibition of human ovarian cancer cells after 48 hrs; conditions: Cancer cell lines; summary of the method: as §1
[16] = Growth inhibition of human renal cancer cells after 48 hrs; conditions: Cancer cell lines; summary of the method: as §1
[17] = Growth inhibition of human prostate cancer cells after 48 hrs; conditions: Cancer cell lines; summary of the method: as §1
[18] = Growth inhibition of human breast cancer cells after 48 hrs; conditions: Cancer cell lines; summary of the method: as §1
[19] = read-out: LC50 (the source's name)

`O=C(Nn1c(-c2cccs2)nc2ccc(I)cc2c1=O)c1ccccc1` showed a GI50 [1] of 39 µM, a TGI [1] of over 100 µM and a CC50 [1, 19] of over 100 µM. It also gave a GI50 [2] of 34 µM, a TGI [2] of over 100 µM and a CC50 [2, 19] of over 100 µM. The GI50 [3] was 44 µM, the LC50 (concentration killing 50% of cells) [3] was over 100 µM and the TGI [3] was over 100 µM. For the same compound, the GI50 [4] was 23 µM, the TGI [4] was 58 µM and the CC50 [4, 19] was over 100 µM. For the same compound, the GI50 [5] was 30 µM, the TGI [5] was over 100 µM and the CC50 [5, 19] was over 100 µM. For the same compound, the GI50 [6] was 24 µM, the LC50 [6] was over 100 µM and the TGI [6] was 69 µM. The GI50 [7] was under 0.01 µM, the LC50 [7] was over 100 µM and the TGI [7] was 31 µM. It also gave a GI50 [8] of 23 µM, a TGI [8] of over 100 µM and a CC50 [8, 19] of over 100 µM. The GI50 [9] was 11 µM, the LC50 [9] was over 100 µM and the TGI [9] was 38 µM. It also gave a GI50 [10] of 33.9 µM, a TGI [10] of 71.5 µM and a GI50 [11] of 25.6 µM. The TGI [11] was 75.3 µM, the GI50 [12] was 35.4 µM and the TGI [12] was 90 µM. The GI50 [13] was 27.4 µM, the TGI [13] was 85.8 µM and the GI50 [14] was 35.5 µM. The TGI [14] was 62.1 µM, the GI50 [15] was 27.4 µM and the TGI [15] was 74.4 µM. For the same compound, the GI50 [16] was 32.1 µM, the TGI [16] was 86.7 µM and the GI50 [17] was 27.2 µM. For the same compound, the TGI [17] was 73.3 µM, the GI50 [18] was 24.5 µM and the TGI [18] was 72.5 µM.
